{"source": "ChEMBL document CHEMBL4219218", "about": "“P3-P4 ureas and reverse carbamates as potent HCV NS3 protease inhibitors: Effective transposition of the P4 hydrogen bond donor” (Bioorg Med Chem Lett, 2018)", "key": {"[1]": {"experiment": "Drug level in Sprague-Dawley rat liver at 15 mg/kg administered intraduodenally as single dose measured at 4 hrs by LC/MS/MS method", "assay_type": "ADME, organism-based", "details": "read-out: Drug uptake", "how_it_was_run": "(§1)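 Single intraduodenal dose of 15 mg/kg to rats, n = 2. Plasma and liver exposure measured over a 4 h period, with a 4 h endpoint.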"}, "[2]": {"experiment": "AUC in Sprague-Dawley rat plasma at 15 mg/kg administered intraduodenally as single dose measured at 4 hrs by LC/MS/MS method", "assay_type": "ADME, organism-based", "set-up": "dose 15 mg/kg, time < 4 hr, route intraduodenal", "how_it_was_run": "as §1"}}, "data": [{"compound": "C=C[C@@H]1C[C@]1(NC(=O)[C@@H]1C[C@@H](Oc2nccc3cc(OC)ccc23)CN1C(=O)[C@@H](NC(=O)OC(C)(C)C)C(C)(C)C)C(=O)NS(=O)(=O)C1CC1", "values": [{"measurement": "concentration at 4 h", "setting": "[1]", "value": 64700, "unit": "ng/g"}, {"measurement": "AUC at 4 h", "setting": "[2]", "value": 7420, "unit": "ng·h/mL"}]}, {"compound": "C=C[C@@H]1C[C@]1(NC(=O)[C@@H]1C[C@@H](Oc2cc(-c3ccccc3)nc3cc(OC)ccc23)CN1C(=O)[C@@H](NC(=O)OC(C)(C)C)C(C)(C)C)C(=O)NS(=O)(=O)C1CC1", "values": [{"measurement": "concentration at 4 h", "setting": "[1]", "value": 7850, "unit": "ng/g"}, {"measurement": "AUC at 4 h", "setting": "[2]", "value": 61, "unit": "ng·h/mL"}]}, {"compound": "C=C[C@@H]1C[C@]1(NC(=O)[C@@H]1C[C@@H](Oc2nccc3cc(OC)ccc23)CN1C(=O)[C@@H](NC(=O)NC(C)(C)C)C(C)(C)C)C(=O)NS(=O)(=O)C1CC1", "values": [{"measurement": "concentration at 4 h", "setting": "[1]", "value": 1110, "unit": "ng/g"}, {"measurement": "AUC at 4 h", "setting": "[2]", "value": 497, "unit": "ng·h/mL"}]}, {"compound": "C=C[C@@H]1C[C@]1(NC(=O)[C@@H]1C[C@@H](Oc2cc(-c3ccccc3)nc3cc(OC)ccc23)CN1C(=O)[C@H]([C@@H](C)CC)N(C)C(=O)NC1CCCC1)C(=O)NS(=O)(=O)C1CC1", "values": [{"measurement": "concentration at 4 h", "setting": "[1]", "value": 1240, "unit": "ng/g"}]}, {"compound": "C=C[C@@H]1C[C@]1(NC(=O)[C@@H]1C[C@@H](Oc2cc(-c3ccccc3)nc3cc(OC)ccc23)CN1C(=O)[C@@H](NC(=O)NC(C)(C)C)C(C)(C)C)C(=O)NS(=O)(=O)C1CC1", "values": [{"measurement": "concentration at 4 h", "setting": "[1]", "value": 72, "unit": "ng/g"}, {"measurement": "AUC at 4 h", "setting": "[2]", "value": 17, "unit": "ng·h/mL"}]}, {"compound": "C=C[C@@H]1C[C@]1(NC(=O)[C@@H]1C[C@@H](Oc2nccc3cc(OC)ccc23)CN1C(=O)[C@@H](NC(=O)N[C@H](COC)C(C)(C)C)C(C)(C)C)C(=O)NS(=O)(=O)C1CC1", "values": [{"measurement": "concentration at 4 h", "setting": "[1]", "value": 838, "unit": "ng/g"}, {"measurement": "AUC at 4 h", "setting": "[2]", "value": 3280, "unit": "ng·h/mL"}]}, {"compound": "C=C[C@@H]1C[C@]1(NC(=O)[C@@H]1C[C@@H](Oc2nccc3cc(OC)ccc23)CN1C(=O)[C@@H](NC(=O)N[C@H](C(=O)N1CCN(c2ncccn2)CC1)C(C)(C)C)C(C)(C)C)C(=O)NS(=O)(=O)C1CC1", "values": [{"measurement": "concentration at 4 h", "setting": "[1]", "value": 87, "unit": "ng/g"}, {"measurement": "AUC at 4 h", "setting": "[2]", "value": 1630, "unit": "ng·h/mL"}]}, {"compound": "C=C[C@@H]1C[C@]1(NC(=O)[C@@H]1C[C@@H](Oc2cc(-c3ccccc3)nc3cc(OC)ccc23)CN1C(=O)[C@@H](OC(=O)NC1CCCC1)C(C)(C)C)C(=O)NS(=O)(=O)C1CC1", "values": [{"measurement": "concentration at 4 h", "setting": "[1]", "value": 3430, "unit": "ng/g"}, {"measurement": "AUC at 4 h", "setting": "[2]", "value": 95, "unit": "ng·h/mL"}]}, {"compound": "C=C[C@@H]1C[C@]1(NC(=O)[C@@H]1C[C@@H](Oc2cc(-c3ccccc3)nc3cc(OC)ccc23)CN1C(=O)[C@H]([C@@H](C)CC)N(C)C(=O)NC(C)(C)C)C(=O)NS(=O)(=O)C1CC1", "values": [{"measurement": "concentration at 4 h", "setting": "[1]", "value": 1780, "unit": "ng/g"}, {"measurement": "AUC at 4 h", "setting": "[2]", "value": 16, "unit": "ng·h/mL"}]}, {"compound": "C=C[C@@H]1C[C@]1(NC(=O)[C@@H]1C[C@@H](Oc2nccc3cc(OC)ccc23)CN1C(=O)[C@@H](NC(=O)N[C@H](C(=O)O)C(C)(C)C)C(C)(C)C)C(=O)NS(=O)(=O)C1CC1", "values": [{"measurement": "AUC at 4 h", "setting": "[2]", "value": 91, "unit": "ng·h/mL"}]}, {"compound": "C=C[C@@H]1C[C@]1(NC(=O)[C@@H]1C[C@@H](Oc2nccc3cc(OC)ccc23)CN1C(=O)[C@@H](NC(=O)N[C@H](C(=O)OC(C)(C)C)C(C)(C)C)C(C)(C)C)C(=O)NS(=O)(=O)C1CC1", "values": [{"measurement": "concentration at 4 h", "setting": "[1]", "value": 4850, "unit": "ng/g"}, {"measurement": "AUC at 4 h", "setting": "[2]", "value": 632, "unit": "ng·h/mL"}]}, {"compound": "C=C[C@@H]1C[C@]1(NC(=O)[C@@H]1C[C@@H](Oc2cc(-c3ccccc3)nc3cc(OC)ccc23)CN1C(=O)[C@@H](OC(=O)NC(C)C)C(C)(C)C)C(=O)NS(=O)(=O)C1CC1", "values": [{"measurement": "concentration at 4 h", "setting": "[1]", "value": 430, "unit": "ng/g"}]}, {"compound": "C=C[C@@H]1C[C@]1(NC(=O)[C@@H]1C[C@@H](Oc2cc(-c3ccccc3)nc3cc(OC)ccc23)CN1C(=O)[C@@H](OC(=O)NC(C)(C)C)C(C)(C)C)C(=O)NS(=O)(=O)C1CC1", "values": [{"measurement": "concentration at 4 h", "setting": "[1]", "value": 3770, "unit": "ng/g"}, {"measurement": "AUC at 4 h", "setting": "[2]", "value": 82, "unit": "ng·h/mL"}]}, {"compound": "C=C[C@@H]1C[C@]1(NC(=O)[C@@H]1C[C@@H](Oc2cc(-c3ccccc3)nc3cc(OC)ccc23)CN1C(=O)[C@@H](NC(=O)N(C)C(C)(C)C)C(C)(C)C)C(=O)NS(=O)(=O)C1CC1", "values": [{"measurement": "concentration at 4 h", "setting": "[1]", "value": 2600, "unit": "ng/g"}, {"measurement": "AUC at 4 h", "setting": "[2]", "value": 32, "unit": "ng·h/mL"}]}]}
